Measurements gathered from unrelated publications.
Protocols differ between the studies behind these lines.
MAOB: Amine oxidase [flavin-containing] B (MAOB, Homo sapiens, UniProt P27338)
KCNU1: KCNU1 (Homo sapiens, UniProt A8MYU2)
CA9: Carbonic anhydrase 9 (CA9, Homo sapiens, UniProt Q16790)
Adora1: Adenosine receptor A1 (Adora1, Rattus norvegicus, UniProt P25099)
EDNRB: Endothelin receptor type B (EDNRB, Homo sapiens, UniProt P24530)
CHRM4: Muscarinic acetylcholine receptor M4 (CHRM4, Homo sapiens, UniProt P08173)

Compound | target | test | system | conditions | inhibition [%]
Cc1ccc(NC(=O)c2cc(Cl)ccc2O)cc1[N+](=O)[O-] | MAOB | enzyme activity, inhibitor |  | 1 µM, 20 min | 85
CCN(CC)CCNC(=O)C1CCN(c2ccc3nnc(-c4cccc(C)c4)n3n2)CC1 | KCNU1 | ion current, inhibitor, patch clamp | HEK293 | 10 µM | 62
CCOc1ccc(C(=O)Nc2ccc([N+](=O)[O-])cc2Cl)cc1OCC | MAOB | enzyme activity, inhibitor |  | 1 µM, 20 min | 34
O=C1NC(=S)C(=Cc2cn(-c3ccccc3)nc2-c2ccc(Br)cc2)S1 | CA9 | enzyme activity, inhibitor |  | 10 µM | 83.7
CN(C)C1CCN(CC#Cc2nn(C3CCCC3)c3nc(NCc4ccccc4)ncc23)C1 (centres unmarked) | Serine/threonine-protein kinase 26 (STK26, Homo sapiens, UniProt Q9P289) | enzyme activity, inhibitor, FRET |  | 10 µM | 78
O=C(Nc1ccc(Br)cc1)c1ccccn1 | MAOB | enzyme activity, inhibitor |  | 1 µM, 20 min | 85
O=C(c1ccc(Cl)cc1)N(Cc1ccccc1)C1CCCCC1 | Beta-1 adrenergic receptor (ADRB1, Homo sapiens, UniProt P08588) | cell-free assay |  | 10 µM | -27.9
CCCCCC(C)N1CCCn2c1nc1c2c(=O)n(C)c(=O)n1C (centres unmarked) | Adora1 | ligand displacement, radioligand |  | 25 µM, cell membranes | 30
COc1cc(NC(C)=O)c(Cl)cc1C(=O)Nc1nccs1 | Histamine H1 receptor (HRH1, Homo sapiens, UniProt P35367) | cell-free assay |  | 10 µM | -2
C#CCN1CCCn2c1nc1c2c(=O)n(C)c(=O)n1C | Adora1 | ligand displacement, radioligand |  | 25 µM, cell membranes | 46
Oc1cccc(Nc2nc(-c3ccc(F)cc3F)cs2)c1 | EDNRB | cell-free assay |  | 10 µM | -4.3
N=c1n(CCN2CCCCC2)c2ccccc2n1CC(O)c1cccc(Br)c1 (centres unmarked) | KCNU1 | ion current, inhibitor, patch clamp | HEK293 | 10 µM | 17
Cc1ccc(C(=O)Nc2ccc(S(=O)(=O)O)c3cc(S(=O)(=O)O)cc(S(=O)(=O)O)c23)cc1NC(=O)c1cccc(NC(=O)Nc2cccc(C(=O)Nc3cc(C(=O)Nc4ccc(S(=O)(=O)O)c5cc(S(=O)(=O)O)cc(S(=O)(=O)O)c45)ccc3C)c2)c1 | NAD-dependent protein deacylase sirtuin-5, mitochondrial (SIRT5, Homo sapiens, UniProt Q9NXA8) | enzyme activity, inhibitor |  | 1 mM | > 60
O=C(Nc1ccc(S(=O)(=O)N2CCC(Cl)CC2)cc1)c1ccc([N+](=O)[O-])o1 | EDNRB | ligand displacement, radioligand |  | 10 µM | 3
COc1cc(N)ccc1NC(=O)c1ccccc1 | MAOB | enzyme activity, inhibitor |  | 1 µM, 20 min | 1
CCOC(=O)C1CSc2[nH]c(=O)sc2C1c1cn(-c2ccccc2)nc1-c1ccc(Cl)cc1 (centres unmarked) | CA9 | enzyme activity, inhibitor |  | 10 nM | 12

Compound | target | test | system | conditions | inhibition [%]
N#Cc1cc(Cn2c(N3CCCC3)nc3ccccc32)ccc1F | CHRM4 | ligand displacement |  | 10 µM | -6.19
O=C(Nc1cc(Cl)cc(Cl)c1)c1cc(Cl)ccc1O | MAOB | enzyme activity, inhibitor |  | 1 µM, 20 min | 0
CCN(Cc1ccccc1C(F)(F)F)C(=O)C1CCN(S(=O)(=O)c2ccc3[nH]ncc3c2)CC1 | EDNRB | ligand displacement, radioligand |  | 10 µM | 8
CNC(=O)c1csc(Nc2cccc(C)n2)n1 | MAOB | enzyme activity, inhibitor, fluorescence |  | 30 µM | 53
CCC(C)N1CCCn2c1nc1c2c(=O)n(C)c(=O)n1C (centres unmarked) | Adora1 | ligand displacement, radioligand |  | 25 µM, cell membranes | 40
Cn1cnc(Br)c1C1=CN(c2ncnc3[nH]cnc23)CCS1 | Dual specificity tyrosine-phosphorylation-regulated kinase 4 (DYRK4, Homo sapiens, UniProt Q9NR20) | enzyme activity, inhibitor, radiometric |  | 2 µM | 72.2
Cc1ccc(-c2nn(-c3ccccc3)cc2C2c3sc(=O)[nH]c3SC3C(=O)N(c4ccccc4)C(=O)C32)cc1 (centres unmarked) | CA9 | enzyme activity, inhibitor |  | 10 µM | 77.9
O=C(Nc1ccc([N+](=O)[O-])cc1)c1ccc([N+](=O)[O-])cc1Cl | MAOB | enzyme activity, inhibitor |  | 1 µM, 20 min | 68
CCOC(=O)C1CSc2[nH]c(=O)sc2C1c1cn(-c2ccccc2)nc1-c1ccc(C)cc1 (centres unmarked) | CA9 | enzyme activity, inhibitor |  | 0.1 µM | 35.5
O=C(Nc1ccccc1)c1ccc2c(c1)OCO2 | MAOB | enzyme activity, inhibitor |  | 1 µM, 20 min | 80
CCOC(=O)C1CSc2[nH]c(=O)sc2C1c1cn(-c2ccccc2)nc1-c1ccc(Br)cc1 (centres unmarked) | CA9 | enzyme activity, inhibitor |  | 0.1 µM | 42.2
O=C(Nc1ccc([N+](=O)[O-])cc1Cl)c1ccccc1 | MAOB | enzyme activity, inhibitor |  | 1 µM, 20 min | 25
N#CC1CSc2[nH]c(=O)sc2C1c1cn(-c2ccccc2)nc1-c1ccc(Br)cc1 (centres unmarked) | CA9 | enzyme activity, inhibitor |  | 0.1 µM | 60.1
CCN(CC)c1ccc(C2Nc3ccc(C(=O)c4ccccc4)cc3NC3=C2C(=O)CC(C)(C)C3)cc1 (centres unmarked) | CHRM4 | ligand displacement, radioligand |  | 10 µM | -1
CCOC(=O)C1CSc2[nH]c(=O)sc2C1c1cn(-c2ccccc2)nc1-c1ccc(OC)cc1 (centres unmarked) | CA9 | enzyme activity, inhibitor |  | 0.1 µM | 53.6
CCN1CCCn2c1nc1c2c(=O)n(C)c(=O)n1C | Adora1 | ligand displacement, radioligand |  | 25 µM, cell membranes | 42
